hERG protect: shields human hERG channel from block by proarrhythmic agents | CHO-hERG, FluxOR thallium flux, dofetilide IC70 present | activation (rescue from dofetilide block), less the hit threshold, % at 10 µM | 0.51% of 310,000 active | AID 1511;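 active = activation above the mean of controls blocked by dofetilide plus 5 SD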;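 also: thallium influx through hERG after potassium depolarization seen as dye fluorescence rise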
KCNQ1 block: inhibitors of human KCNQ1 potassium channel; P51787; CHO-K1 KCNQ1, FluxOR thallium flux fluorescence; stronger effect = higher value; AID 2642; 1.3% of 310,000 active; B-score at 10 µM;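 active = compounds whose thallium flux B-score, printed positive for inhibition, exceeds three library SD while starting fluorescence stays within three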;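 also: channel opened by potassium depolarization with thallium stimulus after 20 min compound exposure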
Target sequence (P51787 whole entry, looked up): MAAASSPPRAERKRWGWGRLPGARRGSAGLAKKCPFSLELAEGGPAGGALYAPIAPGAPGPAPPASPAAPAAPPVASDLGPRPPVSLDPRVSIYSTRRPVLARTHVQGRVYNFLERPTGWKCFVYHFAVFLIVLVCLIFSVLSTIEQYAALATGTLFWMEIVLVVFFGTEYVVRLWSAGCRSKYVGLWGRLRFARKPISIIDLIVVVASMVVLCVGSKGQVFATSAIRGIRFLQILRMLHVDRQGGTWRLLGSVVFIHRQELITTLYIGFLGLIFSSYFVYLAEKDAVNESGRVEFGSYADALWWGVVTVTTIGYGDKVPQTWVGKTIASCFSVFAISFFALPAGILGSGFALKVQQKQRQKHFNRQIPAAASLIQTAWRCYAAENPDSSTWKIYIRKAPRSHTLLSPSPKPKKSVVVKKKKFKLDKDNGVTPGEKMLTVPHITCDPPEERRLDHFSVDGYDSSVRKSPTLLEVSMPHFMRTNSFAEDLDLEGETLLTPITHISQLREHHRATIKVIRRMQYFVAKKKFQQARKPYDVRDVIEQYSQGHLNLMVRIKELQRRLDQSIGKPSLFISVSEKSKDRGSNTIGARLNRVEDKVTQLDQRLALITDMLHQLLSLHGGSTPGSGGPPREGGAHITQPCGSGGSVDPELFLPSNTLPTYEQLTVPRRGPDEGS
KCC2 mod: modulates chloride dependent transport by human KCC2; KCC2 cells, thallium flux FluoZin-2 fluorescence; B-score of Tl+ flux slope (higher = more flux/activation; lower = inhibition) at 10 µM; 2.2% of 190,000 active; AID 1456;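 active = thallium flux slope and its plate-corrected score both differing from the plate sample mean at a set confidence after two filtering rounds, in either direction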;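 also: slope of fluorescence scaled to starting intensity during 10 to 20 s after thallium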
AI-2 QS mod: modulators of Vibrio harveyi AI-2 quorum sensing system; Vibrio harveyi JMH597 AI-2 luminescence/OD600 ratio, 9 h; stronger effect = lower value; strain lacks LuxN and CqsS sensors; 0 = neutral-control median; 0.4% of 300,000 active; activity change, % at 7.5 µM; in the data active = activity change below about -75%, passing the limit was not always enough; inconclusive = no clear call, values can overlap the other calls;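 also: luminescence divided by OD600 gain over 9 h not by final OD600 alone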
KCNQ1 pot: human KCNQ1 channel potentiation or activation; B-score at 10 µM; CHO-K1 KCNQ1, thallium flux FluxOR fluorescence; stronger effect = higher value; P51787; 0.35% of 310,000 active;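 active = fluorescence ratio B-score, a plate-corrected score, at least three library SD, with initial intensity B-score within 5 SD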
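Assay system: CHO-K1 cells stably expressing KCNQ1. Medium: assay buffer for compound exposure, DMSO matched across wells. Timing: 37 °C overnight plating, 90-min dark dye load, 20-min compound pretreatment. Signal: kinetic FluxOR fluorescence, 10 s baseline plus 110 s post-stimulus.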
SUMO Mot1 rescue: blocks SUMOylation pathway, rescuing yeast Mot1-301 growth; growth rescue, % at 18.8 µM; S. cerevisiae Mot1-301 growth rescue, ATP luminescence, 38.5C; percent above DMSO median, 100 means doubled; 1% of 320,000 active;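 active = every valid replicate shows activation above 250% relative to neutral control wells; inactive = the rest, any valid replicate at or below 250%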;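 also: OY570 slx delta 5 strain wells were the positive control but not used for scaling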
The depositor's hits bear a star; i = inactive; ? = inconclusive; / = no result given; + = active, no number. Rows were chosen to be rich in hits. Some 4.2% of all compounds tested hit in one or more screens of this group.

SMILES	hERG protect	KCNQ1 block	KCC2 mod	AI-2 QS mod	KCNQ1 pot	SUMO Mot1 rescue
O=C(NNC(=S)NC(=O)c1cccnc1)c1ccc(Cl)cc1	-10.9	i	/	-92.7*	i	-4.5
O=C(CCc1ccccc1)NNC(=O)c1ccncc1	/	/	/	/	/	-11.7
CC(C)(C)C(=O)Nc1ccc(S(=O)(=O)c2ccc(NC(=O)C(C)(C)C)cc2)cc1	-14.4	i	/	10.0	i	319.7*
Cn1c(SCCC#N)nnc1-c1ccc(F)cc1	-14.5	i	0.664	33.2	i	4.0
CN1CCN(CC(=O)N2c3ccc(S(=O)(=O)NCCNC(=O)OC(C)(C)C)cc3C(=O)Nc3cccnc32)CC1	-3.7	i	/	24.7	i	-1.2
COc1cccc(C=NCCCN=Cc2cccc(OC)c2O)c1O	5.7*	i	/	7.1	i	16.7
Cc1ccc(S(=O)(=O)N2CCN(C(=O)c3ccccc3)C2C(C)C)cc1 (stereo not drawn)	-6.0	i	0.836	5.6	i	278.9*
O=C(OCC(=O)N1CCc2ccccc2C1)c1ccc(Cl)c([N+](=O)[O-])c1	/	/	/	/	/	-0.3
CC1(C)Cc2c(sc3[nH]c(=S)n(Cc4ccccc4)c(=O)c23)CO1	4.7*	i	80.6*	16.7	34*	23.6
CSc1nnc(-c2ccc(S(=O)(=O)N3CCOCC3)cc2)n1CC1CCCO1 (stereo not drawn)	-8.9	i	/	11.6	i	333.4*
CCC(C)n1c(=S)[nH]c2c(sc3ccc([N+](=O)[O-])cc32)c1=O (stereo not drawn)	104.6*	i	52.6*	24.9	i	-17.7
CC/C(=C/c1sc2ccccc2[n+]1CC)SC	-2.3	i	-0.434	23.9	i	5.8
COc1cc(NC(=O)COC(=O)CC(NC(C)=O)c2ccccc2)cc(OC)c1 (stereo not drawn)	-6.6	i	/	36.2	i	351.7*
Cc1oc(-c2cccs2)nc1CNC[C@H]1O[C@@H](n2cnc3c(N)ncnc32)[C@H](O)[C@@H]1O	/	/	/	/	/	7.0
COC(=O)c1cc(NC(=O)c2ccc([N+](=O)[O-])cc2)c(=O)oc1C	-4.0	i	-0.847	-9.7	i	974.8*
CCCn1c(CN2CCN(C(=O)OCC)CC2)nc2cc(NC(=O)CC)ccc21	-9.0	i	/	15.3	i	2.3
C[C@H](CO)N1C[C@H](C)[C@@H](CN(C)S(=O)(=O)c2cn(C)cn2)Oc2ccc(NC(=O)Cc3ccccc3)cc2C1=O	/	/	/	/	/	-8.6
CCOC(=O)c1c(NCC2CCCO2)c2ccccc2[nH]c1=O (stereo not drawn)	-4.8	i	0.608	13.2	i	-13.0
COc1ccc(-n2c(NC(=O)c3ccc(Br)o3)c(C#N)c3nc4ccccc4nc32)cc1	-13.8	7*	-2.8	51.3	i	/
FC(F)(F)c1cccc(NC(=S)NNC(=S)Nc2ccc(Cl)cc2)c1	-10.3	i	-2.21	?	i	203.4
CC(C)CN=Cc1c(O)c([N+](=O)[O-])cc2oc3c(c12)CCCC3	-4.9	i	-1.71	16.7	15*	56.3
COc1ccc(C(=O)CC(=O)c2ccccc2O)cc1	-3.3	i	/	3.3	i	70.3
COc1ccc(C)cc1NC(=O)c1ccccc1NS(=O)(=O)c1ccc(Cl)s1	-16.1	i	-3.59*	22.8	i	20.4
CCC/C(=N/NC(=O)c1cccc(Cl)c1)c1ccccc1	-0.3	i	11.8*	19.9	i	-6.7
CCN(c1ccc(NC(=O)c2ccc(Cl)nc2)cc1)C(C)C	5.9*	i	-0.0409	32.6	i	-3.2
SMILES	hERG protect	KCNQ1 block	KCC2 mod	AI-2 QS mod	KCNQ1 pot	SUMO Mot1 rescue
CC(=O)Nc1ccc(NC(=O)C(OC(=O)c2ccccc2)C(OC(=O)c2ccccc2)C(=O)O)cc1 (stereo not drawn)	-5.4	i	-0.115	24.5	i	-2.3
COc1cc(N2C(=O)C=CC2=O)c(OC)cc1Cl	-17.4	i	-1.45	-91.6*	i	42.6
CC(=O)N[C@H]1[C@H](OC2CCCCC2)O[C@H](COC(C)=O)[C@@H](OC(C)=O)[C@@H]1OC(C)=O	-1.8	i	/	7.0	8*	-10.6
Cc1csc2c(N3CCC(C(=O)O)CC3)ncnc12	-4.0	i	-1.28	13.7	i	-1.6
CCCN1C(=O)SC(CC(=O)Nc2cccc3ccccc23)C1=O (stereo not drawn)	-2.9	i	-0.652	30.9	i	-0.6
CN1CCc2c(sc(NC(=O)c3ccc([N+](=O)[O-])o3)c2C(N)=O)C1	-5.0	i	/	-102.5*	i	-18.3
CCn1cc(C(=O)O)c(=O)c2cc(F)c(N3CCN(S(=O)(=O)c4ccc(NC(=O)OC)cc4)CC3)cc21	-6.2	i	-0.756	2.8	i	-13.6
CC[C@H](C)/C=C(C)/C=C/C1=CC2=CC(=O)[C@]3(C)OC(=O)[C@@H](C(C)=O)[C@@H]3C2=CO1	-24.0	6*	-0.914	20.1	i	-14.0
Cc1ccc(NS(=O)(=O)c2c(C)noc2C)cc1	-2.9	i	/	12.6	i	3.2
CC(C)Cn1c(=O)c(C(=O)Nc2ccncc2)c(O)c2ccccc21	-17.1	8*	/	17.5	i	-70.8
O=C(COc1ccccc1Cl)Nc1ccc(S(=O)(=O)N2CCOCC2)cc1	-2.4	i	/	-58.6	i	-15.6
O=C(NC(=S)Nc1ccc(N2CCOCC2)cc1)c1cccc(Cl)c1	-5.7	i	6.93*	-0.9	i	32.0
CCN(CC)CCN1C(=O)c2oc3ccccc3c(=O)c2C1c1cccc(Br)c1 (stereo not drawn)	-5.0	i	24.5*	11.5	i	301.0
CC1(C(=O)NC(=S)NNC(=O)c2ccncc2)CCCCC1	-4.4	i	2.84	103.6	i	-18.7
O=C(c1cc(C2CC2)nn1-c1ccccc1)N1CCN(S(=O)(=O)c2c(F)cccc2F)CC1	/	/	/	/	/	-2.3
Cc1ccc(/C=N/NC(=O)CC2N=C(Cc3ccccc3)NNC2=O)cc1 (stereo not drawn)	5.2*	i	-0.136	10.8	i	-6.9
COc1ccc(OC)c(NC(=S)N2CCN(C/C=C/c3ccccc3)CC2)c1	48.6*	i	-0.05	13.2	i	19.0
NC(=O)c1ccccc1NC(=O)/C=C/C(=O)O	15.3*	i	0.627	30.5	i	-10.1
COCCn1nnnc1CN1CCC(Cc2ccccc2)CC1	-3.8	i	-1.18	13.7	i	-6.0
COc1ccc(C)cc1Nc1n[n+](-c2ccccc2)c(-c2ccc(OC)c(OC)c2OC)s1	-25.1	11*	/	3.3	i	-5.9
CSc1cccc(NC(=O)CNC(=O)C2CCCCC2)c1	-14.3	i	/	15.5	i	-0.2

Screening results as filed in PubChem BioAssay.
